MIN6 prolif = inducers of MIN6 beta-cell proliferation, primary screen, ATP luminescence, uHTS | MIN6 cells proliferation, ATPlite luminescence, 48 h; cells starved in 0.2% serum; 100% = growth in 10% serum | proliferation, % at 10 µM | 330,000 tested, 0.29% active | AID 2380, 2010;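 active = compounds whose signal lies at least 3.5 SD above the mean of all wells on their plate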
MT1-MMP act inh = blockers of MT1-MMP proenzyme processing, primary screen, HT1080 RFP-PRO-GFP cells, GFP/RFP fluorescence | GFP/RFP ratio fluorescence, overnight; percent of plate control window, DMSO zero | Matrix metalloproteinase-14 (Homo sapiens), P50281 | GFP/RFP ratio change, % at 20 µM | 360,000 tested, 0.061% active;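 active = GFP/RFP ratio change of at least 30% with cell ATP level not reduced by more than half and red fluorescence within 50% of control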
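system = RFP-PRO-GFP reporter HT1080 cells | dosing = 20 µM single dose, 1% DMSO | timing = overnight cell settling, then overnight compound exposure, 37 °C, 5% CO2 | read-out basis = GFP/RFP fluorescence ratio | controls = DMSO and RFP-L50D-GFP cell wells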
SKN-1 block = suppressors of acrylamide-induced Pgst-4::GFP reporter in worms, primary screen, SKN-1 inhibitor project, whole organism, uHTS, GFP/RFP fluorescence ratio, strain VP596. inhibition, % at 21.8 µM. 360,000 tested, 0.49% active. AID 624304, 2012. C. elegans VP596 Pgst-4::GFP/RFP ratio, 24 h;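 active = interference check ratio from 0.5 to 1.5 plus GFP to RFP signal ratio inhibition reaching or exceeding a fixed threshold, cut at about 30% in these data, passing the limit was not always enough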
DAGLB inh = DAGLB lipase inhibitors, primary screen, biochemical, fluorescence, HTS | Diacylglycerol lipase-beta (Homo sapiens), Q8NCG7 | HEK293T DAGLB membrane lysate, EnzChek fluorogenic substrate | inhibition, % at 5.17 µM | 340,000 tested, 0.059% active | AID 504411, 2011; in the data active = inhibition above about 34%
Target sequence (Q8NCG7 whole entry, looked up): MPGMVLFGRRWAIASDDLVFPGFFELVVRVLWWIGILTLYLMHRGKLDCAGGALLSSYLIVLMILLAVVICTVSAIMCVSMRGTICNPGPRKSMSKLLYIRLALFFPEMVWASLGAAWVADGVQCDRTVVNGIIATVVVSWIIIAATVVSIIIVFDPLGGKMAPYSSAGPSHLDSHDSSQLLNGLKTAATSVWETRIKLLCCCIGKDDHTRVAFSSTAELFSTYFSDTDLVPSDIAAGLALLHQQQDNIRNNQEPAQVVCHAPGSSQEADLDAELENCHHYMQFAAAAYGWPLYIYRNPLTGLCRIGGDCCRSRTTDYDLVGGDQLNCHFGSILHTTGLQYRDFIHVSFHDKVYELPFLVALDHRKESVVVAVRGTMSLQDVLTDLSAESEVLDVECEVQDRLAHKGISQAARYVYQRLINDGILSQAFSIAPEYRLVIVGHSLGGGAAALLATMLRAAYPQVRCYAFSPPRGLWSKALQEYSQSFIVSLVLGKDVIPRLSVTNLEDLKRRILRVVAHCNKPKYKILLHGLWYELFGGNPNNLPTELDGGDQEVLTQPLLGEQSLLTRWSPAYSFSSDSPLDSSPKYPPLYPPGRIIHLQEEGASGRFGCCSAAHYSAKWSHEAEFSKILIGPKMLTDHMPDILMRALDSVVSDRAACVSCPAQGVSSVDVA
MsrA inh = bovine MsrA enzyme inhibitors, primary screen, biochemical, absorbance, HTS | purified bovine MsrA, absorbance read-out | 360,000 tested, 0.75% active | AID 651718, 2012 | inhibition, % at 15.5 µM | Methionine sulfoxide reductase A (Bos taurus)
MsrA act = bovine MsrA enzyme activators, primary screen, biochemical, absorbance, HTS | Methionine sulfoxide reductase A (Bos taurus) | purified bovine MsrA, absorbance read-out | activation, % at 10.6 µM | 360,000 tested, 0.3% active | AID 602163, 2012; in the data active = activation above about 7.5%
MsrA conf = bovine MsrA inhibitors, retest, confirmation, biochemical, absorbance, HTS. shares compounds with MsrA inh. purified bovine MsrA, absorbance read-out. inhibition, % at 15.5 µM. 2,300 tested, 41% active;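 note: coupled to thioredoxin reductase with NADPH and selenocystamine and DMSO as substrate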
Hits are given with their value; n = inactive; x = no result given. An excerpt weighted towards active compounds, which were near 1.8% of everything screened. Cut-off read from the data, not from the text of the source, unless noted: active = inhibition above about 4.5%; inactive = the rest.

SMILES	MIN6 prolif	MT1-MMP act inh	SKN-1 block	DAGLB inh	MsrA inh	MsrA act	MsrA conf
CSc1ccc(/C=N/NC(=O)c2ccc3nc[nH]c3c2)cc1	x	n	n	n	5.1	n	6.1
O=C1C(=O)N(CCCn2ccnc2)C(c2ccc(Cl)cc2)/C1=C(\O)c1ccc2c(c1)OCCO2 (stereo not drawn)	n	n	n	n	9.1	n	n
Cn1cnnc1SC/C(O)=C(\C#N)c1nc2ccccc2[nH]1	n	n	n	n	4.8	n	n
Cc1nc(Cl)cc(N/N=C/c2ccc(O)cc2O)n1	n	n	n	n	5.7	n	6.2
c1csc(-c2nnc(-c3ccc(N4CCOCC4)cc3)o2)c1	n	n	n	n	5.2	n	n
NC(=S)N/N=C/C=C/c1ccccc1	n	n	n	n	5.2	n	n
Nc1ccc(N=Nc2ccc(N)cc2)cc1	n	n	n	n	n	n	x
CCc1nnc(NC(=O)COc2ccc([N+](=O)[O-])cc2)s1	n	n	n	n	n	n	x
CCOC(=O)C1=C(C)N=c2s/c(=C\c3ccc(OC(C)=O)cc3)c(=O)n2C1/C=C/c1ccccc1 (stereo not drawn)	n	n	n	n	n	n	x
CCCn1c(SC/C(O)=C(\C#N)c2nc3ccccc3[nH]2)n[nH]c1=O	n	n	n	n	4.7	n	n
O=[N+]([O-])c1ccc(-c2ccc(C=Nc3cccc4ccccc34)o2)cc1	n	n	n	n	n	n	x
Fc1ccc2nc(-c3ccc(CN4CCC5(CC4)CNc4ccccc45)cc3)c(-c3ccccc3)nc2c1	x	x	x	x	n	x	x
O=C(O)c1ccc(N/N=C/c2ccc3nccnc3c2)cc1	n	n	n	n	4.8	n	n
CN(c1ccc(C(=O)Nc2cccnc2)cc1)S(=O)(=O)c1ccc(Cl)cc1	n	n	n	n	n	n	x
COC(=O)c1cc2c(c3c4ccccc4n(S(=O)(=O)c4cccc(C)c4)c13)C(=O)N(Cc1ccccc1OC)C2	x	x	x	x	n	x	x
COc1ccc(-c2cnnn2-c2ccc(NC(=O)c3ccco3)cc2)cc1OC	n	n	n	n	n	n	x
CC1CN(S(=O)(=O)c2cccc(C(=O)OCC(=O)c3cccs3)c2)CC(C)O1 (stereo not drawn)	n	n	n	n	n	n	x
COC(=O)C1=C(C)N(Cc2ccc(C(F)(F)F)cc2)C(=NCC2CC2)NC1c1ccccc1 (stereo not drawn)	x	x	x	x	n	x	x
Cn1cc(/C=C(\NC(=O)c2ccccc2)C(=O)NCCCN2CCOCC2)c2ccccc21	n	n	n	n	6.8	n	5.3
NC(Cc1ccc(O)cc1)C(=O)NN=Cc1ccccc1O (stereo not drawn)	x	x	x	x	n	x	x
CN1c2ccccc2C(O)=C(C(=S)Nc2ccc(Cl)cc2)S1(=O)=O	n	n	n	n	5.4	n	6.0
O=C(N/N=C/c1cn(-c2ccccc2)nc1-c1cccnc1)c1ccccc1	n	n	n	n	n	n	x
C/C(=N\Nc1ccc(S(N)(=O)=O)cc1[N+](=O)[O-])c1cccnc1	n	n	n	n	11	n	10
C/C(=N\Nc1ccc([N+](=O)[O-])cc1[N+](=O)[O-])c1cccnc1	n	n	n	n	13	n	16
CCCCN(C)CCCNC(=O)/C=C1\Sc2ccccc2NC1=O	n	n	n	n	n	n	x
CCOC(=O)c1cc(-c2ccccc2)sc1NC(=O)C(C)OC(=O)c1cccnc1Cl (stereo not drawn)	n	n	n	n	n	n	x
COc1ccc(Oc2cccc(Cl)c2CNC(=O)CCC(=O)O)cc1	n	n	n	n	n	n	x
S=C1NC2(CCCC2)Nc2ccccc21	n	n	n	n	9.1	n	8.7
CCOC(=O)c1ccccc1NC(=O)CN(c1ccccc1)S(=O)(=O)N(C)C	n	n	n	n	5.6	n	n
CS(=O)(=O)c1ccc2nc(NC(=O)c3ccc(S(=O)(=O)NCC4CCCO4)cc3)sc2c1 (stereo not drawn)	n	n	n	n	5.0	n	n
